According to ChEMBL document CHEMBL2203123, “Synthesis and biological evaluation of some hydrazone derivatives as new anticandidal and anticancer agents” (Eur J Med Chem, 2012):
Values after ≈ are worked out from the molar mass of the structure shown.

Experiments:
Salmonella typhimurium [1] = assay: Genotoxicity against Salmonella typhimurium TA100 assessed as fold increase in revertants at 0.625 mg/ml after 90 mins by Ames MPF test in presence of S9 fraction relative to baseline; type: toxicity, organism-based; settings: salmonella enterica subsp. enterica serovar typhimurium, s9, 1.5 h
Method in brief: (§1)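 Ames MPF fluctuation test, TA98 and TA100: overnight cultures reincubated 90 min, then exposed 90 min at 37 °C to compounds at 0.156-5 mg/mL (in DMSO) with or without 4.5% v/v S9; indicator medium added, 48 wells per sample scored yellow after 48 h, triplicate. Fold over baseline = mean positive wells / (mean of DMSO control + 1 SD).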

Nakaseomyces glabratus [2] = assay: Antifungal activity against Candida glabrata Anadolu University clinical isolate after 24 hrs by microdilution susceptibility assay; type: functional
Method in brief: (§2)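 Broth microdilution in Mueller Hinton Broth, compounds from DMSO stocks diluted serially; inocula standardized to 10^6 CFU/mL (McFarland 0.5) from overnight MHB cultures. Plates held 37 °C for 24 h; MIC taken as first well without turbidity, aided by 1% tetrazolium violet added for 3 h at 37 °C. Ketoconazole reference.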

[3] = Genotoxicity against Salmonella typhimurium TA1535/pSK1002 assessed as induction ratio at 5 mg/ml by umuC assay in absence of S9 fraction; type: toxicity, organism-based; settings: salmonella enterica subsp. enterica serovar typhimurium, Salmonella typhimurium TA1535/pSK1002 without S9 fraction
Method in brief: (§3)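 umuC Easy CS: TA1535/pSK1002 grown overnight in ampicillin TG medium at 37 °C, then exposed 2 h at 37 °C to compounds at 5, 2.5, 1.25, 0.63 mg/mL with or without S9. Diluted into fresh medium for 2 h growth (OD600), then β-galactosidase with ONPG 30 min at 28 °C, OD420. Positive controls 2-aminoanthracene (+S9), […] (−S9).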

Salmonella typhimurium [4] = assay: Genotoxicity against Salmonella typhimurium TA1535/pSK1002 assessed as growth factor ratio at 5 mg/ml by umuC assay in presence of S9 fraction; type: toxicity, organism-based; settings: salmonella enterica subsp. enterica serovar typhimurium; method in brief: as §3
Salmonella typhimurium [5] = assay: Genotoxicity against Salmonella typhimurium TA1535/pSK1002 assessed as induction ratio at 2.5 mg/ml by umuC assay in presence of S9 fraction; type: toxicity, organism-based; settings: salmonella enterica subsp. enterica serovar typhimurium; method in brief: as §3
Salmonella typhimurium [6] = assay: Genotoxicity against Salmonella typhimurium TA100 assessed as fold increase in revertants at 1.25 mg/ml after 90 mins by Ames MPF test in presence of S9 fraction relative to baseline; type: toxicity, organism-based; settings: salmonella enterica subsp. enterica serovar typhimurium, s9, 1.5 h; method in brief: as §1
Salmonella typhimurium [7] = assay: Genotoxicity against Salmonella typhimurium TA1535/pSK1002 assessed as growth factor ratio at 2.5 mg/ml by umuC assay in absence of S9 fraction; type: toxicity, organism-based; settings: salmonella enterica subsp. enterica serovar typhimurium; method in brief: as §3
Pichia kudriavzevii = assay: Antifungal activity against Candida krusei NRRL Y-7179 after 24 hrs by microdilution susceptibility assay; type: functional; settings: NRRL Y-7179, 24 h; method in brief: as §2
Salmonella typhimurium [8] = assay: Genotoxicity against Salmonella typhimurium TA100 assessed as fold increase in revertants at 0.156 mg/ml after 90 mins by Ames MPF test in presence of S9 fraction relative to baseline; type: toxicity, organism-based; settings: salmonella enterica subsp. enterica serovar typhimurium, s9, 1.5 h; method in brief: as §1
Salmonella typhimurium [9] = assay: Genotoxicity against Salmonella typhimurium TA100 assessed as fold increase in revertants at 0.3125 mg/ml after 90 mins by Ames MPF test in absence of S9 fraction relative to baseline; type: toxicity, organism-based; settings: salmonella enterica subsp. enterica serovar typhimurium, 1.5 h; method in brief: as §1
Salmonella typhimurium [10] = assay: Genotoxicity against Salmonella typhimurium TA98 assessed as fold increase in revertants at 2.5 mg/ml after 90 mins by Ames MPF test in presence of S9 fraction relative to baseline; type: toxicity, organism-based; settings: salmonella enterica subsp. enterica serovar typhimurium, s9, 1.5 h; method in brief: as §1
Salmonella typhimurium [11] = assay: Genotoxicity against Salmonella typhimurium TA98 assessed as fold increase in revertants at 5 mg/ml after 90 mins by Ames MPF test in absence of S9 fraction relative to baseline; type: toxicity, organism-based; settings: salmonella enterica subsp. enterica serovar typhimurium, 1.5 h; method in brief: as §1
Salmonella typhimurium [12] = assay: Genotoxicity against Salmonella typhimurium TA1535/pSK1002 assessed as growth factor ratio at 2.5 mg/ml by umuC assay in presence of S9 fraction; type: toxicity, organism-based; settings: salmonella enterica subsp. enterica serovar typhimurium; method in brief: as §3
[13] = Genotoxicity against Salmonella typhimurium TA1535/pSK1002 assessed as induction ratio at 1.25 mg/ml by umuC assay in absence of S9 fraction; type: toxicity, organism-based; settings: salmonella enterica subsp. enterica serovar typhimurium, Salmonella typhimurium TA1535/pSK1002 without S9 fraction; method in brief: as §3
Salmonella typhimurium [14] = assay: Genotoxicity against Salmonella typhimurium TA100 assessed as fold increase in revertants at 0.625 mg/ml after 90 mins by Ames MPF test in absence of S9 fraction relative to baseline; type: toxicity, organism-based; settings: salmonella enterica subsp. enterica serovar typhimurium, 1.5 h; method in brief: as §1
Salmonella typhimurium [15] = assay: Genotoxicity against Salmonella typhimurium TA1535/pSK1002 assessed as induction ratio at 0.63 mg/ml by umuC assay in absence of S9 fraction; type: toxicity, organism-based; settings: salmonella enterica subsp. enterica serovar typhimurium; method in brief: as §3
Salmonella typhimurium [16] = assay: Genotoxicity against Salmonella typhimurium TA98 assessed as fold increase in revertants at 1.25 mg/ml after 90 mins by Ames MPF test in presence of S9 fraction relative to baseline; type: toxicity, organism-based; settings: salmonella enterica subsp. enterica serovar typhimurium, s9, 1.5 h; method in brief: as §1
Salmonella typhimurium [17] = assay: Genotoxicity against Salmonella typhimurium TA98 assessed as fold increase in revertants at 1.25 mg/ml after 90 mins by Ames MPF test in absence of S9 fraction relative to baseline; type: toxicity, organism-based; settings: salmonella enterica subsp. enterica serovar typhimurium, 1.5 h; method in brief: as §1
Salmonella typhimurium [18] = assay: Genotoxicity against Salmonella typhimurium TA1535/pSK1002 assessed as growth factor ratio at 0.63 mg/ml by umuC assay in absence of S9 fraction; type: toxicity, organism-based; settings: salmonella enterica subsp. enterica serovar typhimurium; method in brief: as §3
Candida albicans [19] = assay: Antifungal activity against Candida albicans ATCC 90028 after 24 hrs by microdilution susceptibility assay; type: functional; settings: ATCC 90028, 24 h; method in brief: as §2
Salmonella typhimurium [20] = assay: Genotoxicity against Salmonella typhimurium TA98 assessed as fold increase in revertants at 0.156 mg/ml after 90 mins by Ames MPF test in absence of S9 fraction relative to baseline; type: toxicity, organism-based; settings: salmonella enterica subsp. enterica serovar typhimurium, 1.5 h; method in brief: as §1
Salmonella typhimurium [21] = assay: Genotoxicity against Salmonella typhimurium TA98 assessed as fold increase in revertants at 0.3125 mg/ml after 90 mins by Ames MPF test in presence of S9 fraction relative to baseline; type: toxicity, organism-based; settings: salmonella enterica subsp. enterica serovar typhimurium, s9, 1.5 h; method in brief: as §1
Nakaseomyces glabratus [22] = assay: Antifungal activity against Candida glabrata Osmangazi University clinical isolate after 24 hrs by microdilution susceptibility assay; type: functional; method in brief: as §2
Salmonella typhimurium [23] = assay: Genotoxicity against Salmonella typhimurium TA98 assessed as fold increase in revertants at 0.3125 mg/ml after 90 mins by Ames MPF test in absence of S9 fraction relative to baseline; type: toxicity, organism-based; settings: salmonella enterica subsp. enterica serovar typhimurium, 1.5 h; method in brief: as §1
[24] = Genotoxicity against Salmonella typhimurium TA1535/pSK1002 assessed as induction ratio at 0.63 mg/ml by umuC assay in presence of S9 fraction; type: toxicity, organism-based; settings: salmonella enterica subsp. enterica serovar typhimurium, Salmonella typhimurium TA1535/pSK1002 with S9 fraction; method in brief: as §3
Salmonella typhimurium [25] = assay: Genotoxicity against Salmonella typhimurium TA98 assessed as fold increase in revertants at 0.156 mg/ml after 90 mins by Ames MPF test in presence of S9 fraction relative to baseline; type: toxicity, organism-based; settings: salmonella enterica subsp. enterica serovar typhimurium, s9, 1.5 h; method in brief: as §1
Candida albicans [26] = assay: Antifungal activity against Candida albicans ATCC 10231 after 24 hrs by microdilution susceptibility assay; type: functional; settings: ATCC 10231, 24 h; method in brief: as §2
Salmonella typhimurium [27] = assay: Genotoxicity against Salmonella typhimurium TA100 assessed as fold increase in revertants at 0.3125 mg/ml after 90 mins by Ames MPF test in presence of S9 fraction relative to baseline; type: toxicity, organism-based; settings: salmonella enterica subsp. enterica serovar typhimurium, s9, 1.5 h; method in brief: as §1
Salmonella typhimurium [28] = assay: Genotoxicity against Salmonella typhimurium TA100 assessed as fold increase in revertants at 2.5 mg/ml after 90 mins by Ames MPF test in absence of S9 fraction relative to baseline; type: toxicity, organism-based; settings: salmonella enterica subsp. enterica serovar typhimurium, 1.5 h; method in brief: as §1

| MIC (Nakaseomyces glabratus [2]) [µg/mL] | MIC (Pichia kudriavzevii) [µg/mL] | MIC (Candida albicans [19]) [µg/mL] | Compound | fold change (FC) (Salmonella typhimurium [1]) | fold induction at 5 mg/ml [3] | Ratio (Salmonella typhimurium [4]) | Ratio (Salmonella typhimurium [5]) | fold change (FC) (Salmonella typhimurium [6]) | Ratio (Salmonella typhimurium [7]) | fold change (FC) (Salmonella typhimurium [8]) | fold change (FC) (Salmonella typhimurium [9]) | fold change (FC) (Salmonella typhimurium [10]) | fold change (FC) (Salmonella typhimurium [11]) | Ratio (Salmonella typhimurium [12]) | fold induction at 1.25 mg/ml [13] | fold change (FC) (Salmonella typhimurium [14]) | Ratio (Salmonella typhimurium [15]) | fold change (FC) (Salmonella typhimurium [16]) | fold change (FC) (Salmonella typhimurium [17]) | Ratio (Salmonella typhimurium [18]) | further results |
| --- | --- | --- | --- | --- | --- | --- | --- | --- | --- | --- | --- | --- | --- | --- | --- | --- | --- | --- | --- | --- | --- |
| 125 (≈ 408 µM) | 125 (≈ 408 µM) | 500 (≈ 1630 µM) | COc1ccc(/C=N/NC(=O)CSc2nnnn2C)cc1 | 0.89 | 0.763 | 2.261 | 0.681 | 0.81 | 1.166 | 0.46 | 0.4 | 0.53 | 0.33 | 1.83 | 1.12 | 0.3 | 1.357 | 0.53 | 0.33 | 1.028 | fold change (FC) (Salmonella typhimurium [20]): 0.16; fold change (FC) (Salmonella typhimurium [21]): 0.84; MIC (Nakaseomyces glabratus [22]): 500 µg/mL (≈ 1630 µM); fold change (FC) (Salmonella typhimurium [23]): 0.16; fold induction at 0.63 mg/ml [24]: 0.814; fold change (FC) (Salmonella typhimurium [25]): 0.42; MIC (Candida albicans [26]): 500 µg/mL (≈ 1630 µM); fold change (FC) (Salmonella typhimurium [27]): 0.77; fold change (FC) (Salmonella typhimurium [28]): 0.6 |
| 250 (≈ 778 µM) | 125 (≈ 389 µM) | 62.5 (≈ 195 µM) | Cn1nnnc1SCC(=O)N/N=C/c1ccccc1[N+](=O)[O-] | 1.28 | 1.43 | 0.913 | 1.014 | 1.93 | 1.03 | 1.35 | 1.67 | 2.22 | 1.14 | 0.922 | 1.51 | 0.83 | 1.509 | 2 | 2.78 | 1.068 | fold change (FC) (Salmonella typhimurium [20]): 1.63; fold change (FC) (Salmonella typhimurium [21]): 1.22; MIC (Nakaseomyces glabratus [22]): 500 µg/mL (≈ 1560 µM); fold change (FC) (Salmonella typhimurium [23]): 1.63; fold induction at 0.63 mg/ml [24]: 1.23; fold change (FC) (Salmonella typhimurium [25]): 1; MIC (Candida albicans [26]): 500 µg/mL (≈ 1560 µM); fold change (FC) (Salmonella typhimurium [27]): 1.08; fold change (FC) (Salmonella typhimurium [28]): 0.67 |
| 250 (≈ 849 µM) | 500 (≈ 1700 µM) | 500 (≈ 1700 µM) | Cn1nnnc1SCC(=O)N/N=C/c1ccccc1F | 0.66 | 0.321 | 2.579 | 0.352 | 0.88 | 1.559 | 0.66 | 0.06 | 1.57 | 1.59 | 1.699 | 1.02 | 0.23 | 1.312 | 1.28 | 0.32 | 1.045 | fold change (FC) (Salmonella typhimurium [20]): 0.64; fold change (FC) (Salmonella typhimurium [21]): 0.71; MIC (Nakaseomyces glabratus [22]): 250 µg/mL (≈ 849 µM); fold change (FC) (Salmonella typhimurium [23]): 1.59; fold induction at 0.63 mg/ml [24]: 0.936; fold change (FC) (Salmonella typhimurium [25]): 0.29; MIC (Candida albicans [26]): 250 µg/mL (≈ 849 µM); fold change (FC) (Salmonella typhimurium [27]): 0.51; fold change (FC) (Salmonella typhimurium [28]): 0.17 |
